The source made the active and inactive calls.
Key:
SH-SY5Y [1] = assay: Neuroprotective activity against oxygen-glucose deprivation-induced toxicity in human SH-SY5Y cells assessed as increase in cell viability at 10 uM by MTT assay; format: functional
Outline: (§1)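 SH-SY5Y cells were given one of two insults: H2O2-induced oxidative stress, with cell viability read by MTT, or oxygen glucose deprivation (OGD)-induced cell damage. Compounds were tested at 10 µM, and the result is expressed as percent neuroprotection.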

SH-SY5Y [2] = assay: Neuroprotection against H202-induced toxicity in human SH-SY5Y cells assessed as cytoprotection by MTT assay; format: functional, cell-based
Outline: (§2)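 SH-SY5Y cells were exposed to H2O2 or to oxygen glucose deprivation (OGD) cytotoxicity. EC50 was defined as the concentration giving 50% protective effect relative to the control group. Values are averages of three independent experiments, given as mean ± SEM.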

SH-SY5Y [3] = assay: Neuroprotection against oxygen-glucose deprivation-induced toxicity in human SH-SY5Y cells assessed as cytoprotection by MTT assay; format: functional, cell-based; outline: as §2
RAW264.7 = assay: Inhibition of LPS-induced NO production in mouse RAW264.7 cells assessed as NO production activity at 10 uM by Griess reagent based assay; format: functional
SH-SY5Y [4] = assay: Neuroprotective activity against human SH-SY5Y cells assessed as Abeta42-induced cytotoxicity at 1 uM by MTT assay; format: functional
SH-SY5Y [5] = assay: Neuroprotective activity against human SH-SY5Y cells assessed as Abeta42-induced cytotoxicity at 30 uM by MTT assay; format: functional
SH-SY5Y [6] = assay: Neuroprotection against H202-induced oxidative stress in human SH-SY5Y cells assessed as increase in cell viability at 10 uM by MTT assay; format: functional; outline: as §1
SH-SY5Y [7] = assay: Neuroprotective activity against human SH-SY5Y cells assessed as Abeta42-induced cytotoxicity at 10 uM by MTT assay; format: functional
SH-SY5Y [8] = assay: Neuroprotection against H202-induced oxidative stress in human SH-SY5Y cells assessed as increase in cell viability at 1 mM by MTT assay; format: functional
SH-SY5Y [9] = assay: Neuroprotective activity against oxygen-glucose deprivation-induced toxicity in human SH-SY5Y cells assessed as increase in cell viability at 1 mM by MTT assay; format: functional

| SMILES | Activity (SH-SY5Y [1]) [%] | EC50 (SH-SY5Y [2]) [µM] | EC50 (SH-SY5Y [3]) [µM] | Residual NO production (RAW264.7) [%] | Activity (SH-SY5Y [6]) [%] | also measured |
| --- | --- | --- | --- | --- | --- | --- |
| COc1ccc2ccc(=O)oc2c1CC=C(C)C [OSTHOLE] | 28.6 | 33.3 | 26.4 | 85.6 | – | Activity (SH-SY5Y [4]): inactive; Activity (SH-SY5Y [5]): 37.1% |
| CC(C)(O)C1Cc2c(ccc3cc(-c4ccc(F)cc4)c(=O)oc23)O1 (stereo not drawn) | 23.5 | – | – | – | 21.3 | – |
| CC(C)=CCc1c(OCC(=O)N2CCOCC2)ccc2ccc(=O)oc12 | 23.2 | 27.5 | > 100 | 74.1 | 31.5 | – |
| CC(C)(O)C1Cc2c(ccc3cc(-c4ccccc4)c(=O)oc23)O1 (stereo not drawn) | 23.2 | – | – | – | 19.7 | – |
| CC(C)(O)C1Cc2c(ccc3cc(-c4cccc(F)c4)c(=O)oc23)O1 (stereo not drawn) | 41.2 | 75.9 | 18.8 | 106.2 | 29 | – |
| CC(C)=CCc1c(OCC(=O)Nc2ccc(N3CCNCC3)cn2)ccc2ccc(=O)oc12 | 49.4 | – | – | – | 44.5 | – |
| CC(C)=CCc1c(OCC(=O)Nc2ccc(N3CCCC3)cc2)ccc2ccc(=O)oc12 | 63.4 | 11.9 | 5.62 | 50.4 | 47.7 | inhibition at 1 µM (SH-SY5Y [4]): 47.8%; inhibition at 10 µM (SH-SY5Y [7]): 46.3% |
| CC(C)=CCc1c(OCC(=O)N2CCCC2)ccc2ccc(=O)oc12 | 43.6 | 67.3 | 15.3 | 75.4 | 28 | – |
| CC(=O)N[C@@H](CS)C(=O)O [ACETYLCYSTEINE] | – | – | – | – | – | Activity (SH-SY5Y [8]): 37.1%; Activity (SH-SY5Y [9]): 84.3% |
| CC(C)=CCc1c(OCC(=O)Nc2ccc(N3CCOCC3)cc2)ccc2ccc(=O)oc12 | 13.2 | – | – | – | 39.5 | – |
| Cc1ccc(-c2cc3ccc4c(c3oc2=O)CC(C(C)(C)O)O4)cc1 (stereo not drawn) | – | – | – | – | 18.2 | – |
| CC(C)=CCc1c(OCC(=O)Nc2ccc(N3CCNCC3)cc2)ccc2ccc(=O)oc12 | 8.4 | – | – | – | 22.5 | – |
| CC(C)=CCc1c(OCC(=O)N2CCNCC2)ccc2ccc(=O)oc12 | 28.2 | – | – | – | 29.2 | – |
| CC(C)=CCc1c(OCC(=O)N2CCCCC2)ccc2ccc(=O)oc12 | – | – | – | – | 5.5 | – |
| CC(C)=CCc1c(OCC(=O)Nc2ccc(N3CCCC3)cn2)ccc2ccc(=O)oc12 | 58.2 | – | – | – | 45.2 | – |
| COc1ccc2c(c1)c(CC(=O)O)c(C)n2C(=O)c1ccc(Cl)cc1 [INDOMETHACIN] | – | – | – | 53.2 | – | – |
| CC(C)(O)C1Cc2c(ccc3cc(-c4ccccc4F)c(=O)oc23)O1 (stereo not drawn) | 37.2 | 32.3 | 40.1 | 85.2 | 36.5 | – |
| COc1cccc(-c2cc3ccc4c(c3oc2=O)CC(C(C)(C)O)O4)c1 (stereo not drawn) | 42.8 | 30.4 | 13.3 | 73.3 | 31 | – |
| CC(C)=CCc1c(OCC(=O)Nc2ccc(N3CCCCC3)cn2)ccc2ccc(=O)oc12 | 16.8 | – | – | – | 32.7 | – |
| CCN1CCN(C(=O)COc2ccc3ccc(=O)oc3c2CC=C(C)C)CC1 | 48 | 29.8 | 12.5 | 72.3 | 33.7 | – |
| CC(C)=CCc1c(OCC(=O)Nc2ccc(N3CCCCC3)cc2)ccc2ccc(=O)oc12 | – | – | – | – | 12.5 | – |
| COc1ccc(CNC(=O)Oc2ccc3ccc(=O)oc3c2CC=C(C)C)cc1 | 35 | > 100 | 23.3 | 77.4 | 28.7 | – |
| CC(C)=CCc1c(OC(=O)NC2CCCCC2)ccc2ccc(=O)oc12 | – | – | – | – | 13 | – |
| CC(C)=CCc1c(OCC(=O)N2CCN(C(=O)OC(C)(C)C)CC2)ccc2ccc(=O)oc12 | 64.6 | 10.3 | 3.27 | 62.8 | 45.7 | inhibition at 1 µM (SH-SY5Y [4]): 55.2%; inhibition at 10 µM (SH-SY5Y [7]): 61.4% |
| CC(C)=CCc1c(OCC(=O)Nc2ccc(N3CCOCC3)cn2)ccc2ccc(=O)oc12 | 51.4 | 16.6 | 9.05 | 80.3 | 43.5 | – |

— ChEMBL document CHEMBL4699614, “Design, synthesis and biological evaluation of novel osthole-based derivatives as potential neuroprotective agents” (Bioorg Med Chem Lett, 2020)
